Assay results from ChEMBL document CHEMBL1125330, “N-substituted pyrazino[2,3-c][1,2,6]thiadiazine 2,2-dioxides. A new class of diuretics” (J Med Chem, 1992).

Legend:
[1] = tested on: Rattus norvegicus; assay: Dose required to produce an excretion of 2 mequiv of Na+/kg bw/6h vs control groups; type: functional
In short: (§1)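 Male Sprague-Dawley rats (HC/CFY, 175-200 g), fasted and water-deprived 18 h before and during the test. Compound dosed by gavage in 1% carboxymethyl cellulose/0.1% Tween 80, then water load 2.5 mL/100 g bw po. Urine collected 6 h in metabolic cages; Na+ by flame photometry. Effective doses vs vehicle controls derived by linear regression of dose-response data.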

[2] = species: Rattus norvegicus; assay: Dose required to produce increase in 50 % in urine production vs control groups; type: functional; conditions: Rattus norvegicus, Urine; in short: as §1
[3] = tested on: Rattus norvegicus; assay: Mean sodium excretion in rats when compound administered at 0 mg/kg po and vehicle dosed at 0 umol/kg; type: ADME, organism-based; parameters: dose 0 mg/kg, route oral; conditions: in vivo
In short: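 Male Sprague-Dawley rats (HC/CFY, 175-200 g) fasted and water-deprived 18 h before and during the test. Dosed by gavage at 2.5-160 mg/kg in 1% carboxymethyl cellulose/0.1% Tween 80, 0.5 mL/100 g bw. Immediately hydrated with water (2.5 mL/100 g bw, po). Urine collected 6 h in metabolic cages; Na+ and K+ by flame photometry; mean mequiv/6 h/kg bw; nonpaired Student t-test.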

[4] = tested on: Rattus norvegicus; assay: Mean urinary output in rats when compound administered at 0 mg/kg po and vehicle dosed at 0 umol/kg; type: ADME, organism-based, Urine; parameters: dose 0 mg/kg, route oral; conditions: in vivo
In short: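 Water-loaded male Sprague-Dawley rats (HC/CFY, 175-200 g) fasted and without water for 18 h. Oral gavage of 2.5-160 mg/kg in 1% CMC with 0.1% Tween 80, then distilled water 2.5 mL/100 g po. Urine collected 6 h in metabolic cages, mean output in mL/6 h/kg bw. Unpaired Student t-test against vehicle; dose-response by linear regression.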

[5] = species: Rattus norvegicus; conditions: in vivo, po, 80 mg/kg
[6] = tested on: Rattus norvegicus; assay: Post dosing time interval of maximum activity; type: functional
In short: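 Interval of peak activity taken from timed urine collections (0-1, 1-2, 2-3, 3-4, 4-6 h) after a single oral dose in water-loaded fasted rats, […]. Urine volume and Na+ excretion followed over time.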

[7] = species: Rattus norvegicus; assay: Dose required to produce increase in 200 % in urine production vs control groups; type: functional; in short: as §1
[8] = tested on: Rattus norvegicus; assay: Mean potassium excretion in rats when compound administered at 0 mg/kg po and vehicle dosed at 0 umol/kg; type: ADME, organism-based; parameters: dose 0 mg/kg, route oral; conditions: in vivo
In short: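 Male Sprague-Dawley rats (HC/CFY, 175-200 g), no food or water for 18 h before and during the test. Single gavage dose (2.5-160 mg/kg; vehicle 1% carboxymethyl cellulose/0.1% Tween 80, 0.5 mL/100 g bw), then distilled water 2.5 mL/100 g bw po. Individual metabolic cages, 6 h urine. K+ by flame photometry, Cl- colorimetric, as mequiv/6 h/kg bw; unpaired Student t-test vs control.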

In the case of `NS(=O)(=O)c1cc(C(=O)O)c(NCc2ccco2)cc1Cl` [FUROSEMIDE], the ED2 [1] is reported as 12.95 mg/kg, the ED50 [2] is reported as 12.1 mg/kg and the Na [3] is reported as 0.39 m equiv 6hr-1 kg-1 (body weight)-1. The V [4] was 24.04 ml 6hr-1 (kg of body weight)-1, the V [5] was 75.5 ml 6hr-1 (kg of body weight)-1 and the Time [6] was 1 h. The ED200 [7] was 70.59 mg/kg and the K [8] was 0.47 m equiv 6hr-1 kg-1 (body weight)-1.
